Results published in ChEMBL document CHEMBL1135804, “Beta-strand mimicking macrocyclic amino acids: templates for protease inhibitors with antiviral activity” (J Med Chem, 2002).

Experiments:
[1] = system: MT2; test: Concentration required to produce 50% reduction in virion associated RT activity in HIV-1 infected MT2 cells; type: functional, cell-based; conditions: Homo sapiens
Method in brief: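 MT2 cells (5 × 10⁴ per 0.25 mL RF10, RPMI-1640-based) given compound (diluted from 20 mM stock in 60% ethanol), then immediately HIV-1 strain #237288 at 200 TCID₅₀; 37 °C, 5% CO₂, 6–7 days; duplicates. Supernatant virus PEG-precipitated, virion-associated RT activity counted by scintillation; % inhibition versus virus-only controls; IC50 = 50% RT reduction.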

[2] = The Water-octanol distribution coefficient at pH6.5; type: physicochemical; conditions: pH 6.5, read-out: Log D6.5
Method in brief: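 Value computed by a cited calculation method at pH 6.5, not measured experimentally.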

[3] = target: Human immunodeficiency virus type 1 protease (Human immunodeficiency virus 1, UniProt Q72874); test: Inhibitory activity against HIV-1 protease

CC(C)CN(C[C@@H](O)[C@H](Cc1ccccc1)NC(=O)O[C@H]1CCOC1)S(=O)(=O)c1ccc(N)cc1
IC50 [1]: 0.03 µM

CCCCC(=O)N[C@H]1CCCCOc2ccc(cc2)C[C@@H]([C@H](O)CN(CCC(C)C)S(=O)(=O)c2ccc(NC(C)=O)cc2)NC(=O)[C@H](CCCC)NC1=O
logD [2]: 4.6
IC50 [1]: 0.58 µM

CCCC[C@@H]1NC(=O)[C@@H](NC(=O)[C@@H](N)CO)CCCCOc2ccc(cc2)C[C@@H]([C@H](O)CN(CCC(C)C)S(=O)(=O)c2ccc(N)cc2)NC1=O
logD [2]: 0.6
IC50 [1]: > 10 µM
Ki [3]: 0.003 µM

CC(C)CCN(C[C@@H](O)[C@@H]1Cc2ccc(cc2)OCCCC[C@H](N)C(=O)N[C@@H](C(C)C)C(=O)N1)S(=O)(=O)c1ccc(N)cc1
logD [2]: 1
IC50 [1]: > 10 µM
Ki [3]: 0.0009 µM

CCCC[C@@H]1NC(=O)[C@@H](NC(=O)OC(C)(C)C)CCCCOc2ccc(cc2)C[C@@H]([C@H](O)CN(CCC(C)C)S(=O)(=O)c2ccc(NC(C)=O)cc2)NC1=O
logD [2]: 4.8
IC50 [1]: 0.39 µM
Ki [3]: 0.0075 µM

CC(=O)N[C@@H](CO)C(=O)N[C@H]1CCCCOc2ccc(cc2)C[C@@H]([C@H](O)CN(CCC(C)C)S(=O)(=O)c2ccc(N)cc2)NC(=O)[C@H](C(C)C)NC1=O
logD [2]: 0.4
IC50 [1]: > 10 µM
Ki [3]: 0.00034 µM

CCCOC[C@@H]1NC(=O)[C@@H](NC(=O)OC(C)(C)C)CCCCOc2ccc(cc2)C[C@@H]([C@H](O)CN(CCC(C)C)S(=O)(=O)c2ccc(NC(C)=O)cc2)NC1=O
logD [2]: 3.6
IC50 [1]: 0.825 µM
Ki [3]: 0.045 µM

CCCC[C@@H]1NC(=O)[C@@H](NC(=O)[C@H](CO)NC(=O)OC(C)(C)C)CCCCOc2ccc(cc2)C[C@@H]([C@H](O)CN(CCC(C)C)S(=O)(=O)c2ccc(NC(C)=O)cc2)NC1=O
logD [2]: 3
IC50 [1]: 2.55 µM
Ki [3]: 0.012 µM

CCCC[C@@H]1NC(=O)[C@@H](NC(C)=O)CCCCOc2ccc(cc2)C[C@@H]([C@H](O)CN(CCC(C)C)S(=O)(=O)c2ccc(N)cc2)NC1=O
logD [2]: 3
IC50 [1]: 0.91 µM
Ki [3]: 0.0028 µM

CCCOC[C@@H]1NC(=O)[C@@H](N)CCCCOc2ccc(cc2)C[C@@H]([C@H](O)CN(CCC(C)C)S(=O)(=O)c2ccc(N)cc2)NC1=O
logD [2]: 0.5
IC50 [1]: > 10 µM
Ki [3]: 0.045 µM

CC(=O)Nc1ccc(S(=O)(=O)N(CCC(C)C)C[C@@H](O)[C@@H]2Cc3ccc(cc3)OCCCC[C@H](NC(=O)OC(C)(C)C)C(=O)N[C@@H](C(C)C)C(=O)N2)cc1
logD [2]: 4.1
IC50 [1]: 0.177 µM
Ki [3]: 0.002 µM

CCCC[C@@H]1NC(=O)[C@@H](N)CCCCOc2ccc(cc2)C[C@@H]([C@H](O)CN(CCC(C)C)S(=O)(=O)c2ccc(N)cc2)NC1=O
logD [2]: 1.7
IC50 [1]: 6.85 µM
Ki [3]: 0.00031 µM
